Assay results: ChEMBL document CHEMBL4382237, “Design, Synthesis, and Biological Evaluation of 2-Nitroimidazopyrazin-one/-es with Antitubercular and Antiparasitic Activity” (J Med Chem, 2018)
Values after ≈ are worked out from the molar mass of the structure shown.

What was measured:
Klebsiella pneumoniae = assay: Antibacterial activity against Klebsiella pneumoniae 700603 by broth microdilution assay; format: functional
Procedure, shortened: (§1)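 Broth microdilution run essentially per an earlier report. MIC taken as the lowest concentration with no visible growth. Replicates typically agreed within one 2-fold dilution. The median MIC is reported, with a range where the median fell between two tested concentrations.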

Cryptococcus neoformans = assay: Antifungal activity against Cryptococcus neoformans H99 ATCC […] broth microdilution assay; format: functional; conditions: var. grubii H99 ATCC 208821; procedure, shortened: as §1
[1] = tested on: Mycobacterium tuberculosis; assay: Antibacterial activity against non-replicating Mycobacterium tuberculosis H37Rv after 5 days under hypoxic condition by resazurin dye-based fluorescence assay; format: functional; conditions: 120 h
Procedure, shortened: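 Same H37Rv inoculum (OD600 0.001, ~2 x 10^4 CFU/mL) in 7H9S with serially diluted compound. Plates held 5 days at 0.1% oxygen, then resazurin plus Tween-80 added.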

[2] = tested on: Mycobacterium tuberculosis; assay: Antibacterial activity against Mycobacterium tuberculosis H37Rv after 5 days under normoxic condition by resazurin dye-based fluorescence assay; format: functional, organism-based
Procedure, shortened: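 H37Rv grown in 7H9/ADC/glycerol/Tyloxapol to mid-exponential phase, diluted to OD600 0.001 (~2 x 10^4 CFU/mL) in 7H9S with serially diluted compound. Incubated 5 days at 37 °C, then resazurin and Tween-80 added. Fluorescence (ex 530/em 590 nm) read after 24 h, normalised to no-drug and no-bacteria wells.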

Pseudomonas aeruginosa = assay: Antibacterial activity against Pseudomonas aeruginosa ATCC 27853 by broth microdilution assay; format: functional; procedure, shortened: as §1
Escherichia coli = assay: Antibacterial activity against Escherichia coli ATCC 25922 by broth microdilution assay; format: functional; procedure, shortened: as §1
Staphylococcus aureus = assay: Antibacterial activity against methicillin-resistant Staphylococcus aureus ATCC […] by broth microdilution assay; format: functional
Candida albicans = assay: Antifungal activity against Candida albicans ATCC 90028 by broth microdilution assay; format: functional; procedure, shortened: as §1
Giardia intestinalis = assay: Antiparasitic activity against Giardia lamblia WB trophozoites after 24 to 48 hrs by CellTiter-Glo luminescent cell viability assay; conditions: Giardia duodenalis
[3] = tested on: Trypanosoma brucei brucei; assay: Antiparasitic activity against bloodstream form of Trypanosoma brucei brucei strain 427 assessed as inhibition of parasitic growth at 40 uM after 48 hrs by resazurin dye-based assay relative to control; format: functional; conditions: strain 427, 48 h, read-out: GI
HepG2 = assay: Cytotoxicity against human HepG2 cells after 24 hrs by resazurin dye-based fluorescence assay; format: cell-based; conditions: hepg2, 24 h
Procedure, shortened: (§2)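 HEK293 (3000/well) and HepG2 (5000/well) were grown 24 h in DMEM with 10% FBS at 37 °C, 5% CO2. Cells were then exposed 24 h to a dilution series up to 100 µM (0.5% DMSO). 5 µM resazurin was added for 2 h, read at ex 560/em 590. 1% Triton X-100 served as lysis control. CC50 was derived from the curves.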

HEK293 = assay: Cytotoxicity against HEK293 cells after 24 hrs by resazurin dye-based fluorescence assay; format: cell-based; conditions: human, hek293, 24 h; procedure, shortened: as §2
Acinetobacter baumannii = assay: Antibacterial activity against Acinetobacter baumannii ATCC 19606 by broth microdilution assay; format: functional; conditions: ATCC 19606 = CIP 70.34 = JCM 6841; procedure, shortened: as §1
Entamoeba histolytica = assay: Antiparasitic activity against Entamoeba histolytica HM-1:IMSS trophozoites after 24 to 48 hrs by CellTiter-Glo luminescent cell viability assay; format: functional, organism-based; conditions: read-out: IC50
Procedure, shortened: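 Axenic trophozoites were kept in TYI-S-33 with penicillin (100 U/mL) and streptomycin (100 µg/mL) and harvested in log phase. 5000 parasites per well were exposed to a final 8-point two-fold series of 0.39–50 µM, from 10 mM DMSO stocks. Plates were incubated 24–48 h at 37 °C under anaerobic conditions. ATP luminescence viability was read in triplicate. Percent inhibition is given at the highest concentration tested.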

Clostridioides difficile = assay: Antibacterial activity against Clostridium difficile 630 ATCC BAA-1382 by broth microdilution assay; format: functional; procedure, shortened: as §1
[4] = tested on: Mycobacterium tuberculosis; assay: Antibacterial activity against Mycobacterium tuberculosis H37Rv assessed as inhibition of bacterial growth at 32 ug/ml after 5 days under normoxic condition by resazurin dye-based fluorescence assay relative to control; format: functional; conditions: 120 h, read-out: GI
[5] = tested on: Trypanosoma brucei brucei; assay: Antiparasitic activity against bloodstream form of Trypanosoma brucei brucei strain 427 after 48 hrs by resazurin dye-based assay; format: functional, organism-based; conditions: strain 427, 48 h
[6] = Apparent permeability across apical to basolateral side in human Caco2 cells assessed as mean drug recovery at 2 uM after 2 hrs by lucifer yellow dye-based LC-MS/MS analysis; conditions: caco-2, 2 h
[7] = Metabolic stability in CD-1 mouse liver microsomes assessed as parent compound remaining at 3 uM after 2 hrs by LC-MS/MS analysis
[8] = Metabolic stability in human liver microsomes assessed as parent compound remaining at 3 uM after 2 hrs by LC-MS/MS analysis

Row | SMILES | MIC (Klebsiella pneumoniae) [µg/mL] | MIC (Cryptococcus neoformans) [µg/mL] | MIC [1] [µg/mL] | MIC [2] [µg/mL] | MIC (Pseudomonas aeruginosa) [µg/mL] | MIC (Escherichia coli) [µg/mL] | MIC (Staphylococcus aureus) [µg/mL] | MIC (Candida albicans) [µg/mL] | IC50 (Giardia intestinalis) [µM] | IC50 (Giardia intestinalis; read-out: pIC50 (converted)) [µM] | CC50 (HepG2) [µM] | CC50 (HEK293) [µM] | MIC (Acinetobacter baumannii) [µg/mL] | IC50 (Entamoeba histolytica) [µM] | IC50 ([5]; read-out: IC50) [µM] | IC50 ([5]; read-out: pIC50 (converted)) [µM] | also measured
1 | CC(c1ccc(F)cc1)n1ccn2cc([N+](=O)[O-])nc2c1=O (configuration not stated) | > 32 | > 32 | 4 to 6.3 (≈ 13.2 to 20.8 µM) | 0.5 (≈ 1.65 µM) | > 32 | > 32 | > 32 | > 32 | 2.1 | 2 | > 100 | > 100 | > 32 |  |  |  | inhibition of growth at 40 µM [3]: 94%
2 | O=C(NCc1ccc(OC(F)(F)F)cc1)c1ncc([N+](=O)[O-])[nH]1 |  |  | > 32 | >32 |  |  |  |  | 0.2 to 0.5 |  |  |  |  | 2.2 to 4.5 |  |  | MIC (Clostridioides difficile): 4 to 16 µg/mL (≈ 12.1 to 48.5 µM); inhibition of growth at 32 µg/mL [4]: 60 to 75%
3 | O=C(Cn1ccn2cc([N+](=O)[O-])nc2c1=O)N1CCOCC1 | > 32 | > 32 | > 32 | >32 | > 32 | > 32 | > 32 | > 32 | > 50 | > 50.1 | > 100 | > 100 | > 32 |  | 4.1 | 3.98 | 
4 | O=c1[nH]ccn2cc([N+](=O)[O-])nc12 | > 32 | > 32 | > 32 | >32 | > 32 | > 32 | > 32 | > 32 | > 25 | > 25.1 | > 100 | > 100 | > 32 |  |  |  | inhibition of growth at 40 µM [3]: 97%
5 | O=[N+]([O-])c1cn2ccnc(OCCc3ccc(OC(F)(F)F)cc3)c2n1 | > 32 | > 32 | > 32 | >32 | > 32 | > 32 | > 32 | > 32 | 5.2 | 5.01 | > 100 | > 100 | > 32 | 7.8 |  |  | 
6 | CC(C)NCC(O)COc1cccc2ccccc12 (configuration not stated) [PROPRANOLOL] |  |  |  |  |  |  |  |  |  |  |  |  |  |  |  |  | Drug recovery [6]: 70%
7 | O=c1c2nc([N+](=O)[O-])cn2ccn1Cc1ccc(F)cc1F | > 32 | > 32 | > 32 | 16 to 32 | > 32 | > 32 | > 32 | > 32 | > 50 | > 50.1 | > 100 | > 100 | > 32 |  | > 40 | > 39.8 | 
8 | O=C(NO)c1nc([N+](=O)[O-])cn1Cc1ccc(OC(F)(F)F)cc1 |  |  | > 32 | >32 |  |  |  |  | 2.7 to 7.5 |  |  |  |  | 10 to 45 |  |  | MIC (Clostridioides difficile): 16 to 64 µg/mL (≈ 46.2 to 185 µM); inhibition of growth at 32 µg/mL [4]: 60 to 75%
9 | O=c1c2nc([N+](=O)[O-])cn2ccn1Cc1ccccc1OC(F)(F)F | > 32 | > 32 | 8 (≈ 22.6 µM) | 1 (≈ 2.82 µM) | > 32 | > 32 | > 32 | > 32 | 8.2 | 7.94 | > 100 | > 100 | > 32 |  | 6 | 6.31 | Stability [7]: > 99%; Stability [8]: > 99%
